Measured values: ChEMBL document CHEMBL1128448, “Synthesis and antifungal activity of new azole derivatives containing an N-acylmorpholine ring” (1995)
≈ marks a conversion by molar mass, not a printed value.

Legend:
[1] = tested on: Mus sp.; assay: In vivo evaluation of % survival rate after peroral administration on 7th day at dose 1 mg/kg; assay type: functional; settings: route oral, 1 mg/kg
[2] = tested on: Kluyveromyces marxianus; assay: Evaluation of In vitro antifungal activity against Candida pseudotropicalis ATCC 28838 by broth macro dilution method; assay type: functional
In short: (§1)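 Yeast MIC and MFC by broth macrodilution per NCCLS M27-P in RPMI-1640 buffered with 0.165 M MOPS. Fluconazole in sterile water, other drugs in DMSO. C. parapsilosis ATCC 22019 is the reference strain in each run. MIC is the lowest concentration with turbidity ≤ the 80% inhibition standard. For MFC, 0.04 mL from clear tubes is plated on Sabouraud agar; MFC is the lowest concentration giving ≤1 colony.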

[3] = tested on: Candida tropicalis; assay: Evaluation of In vitro antifungal activity against Candida tropicalis 2.11 by broth macro dilution method; assay type: functional; in short: as §1
[4] = tested on: Microsporum canis; assay: In vitro evaluation of minimum inhibitory concentration against Microsporum canis 47; assay type: functional; settings: Microsporum canis; read-out: MIC
In short: (§2)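 Stocks are 800 μg/mL in 50% ethanol. Each plate gets 10 μL of inoculum at 10^5 cfu/mL. Incubation at 25 °C, 48 h for yeasts and 120 h for dermatophytes and molds. Organisms are ATCC strains or clinical isolates.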

[5] = tested on: Aspergillus flavus; assay: In vitro evaluation of minimum inhibitory concentration against Aspergillus flavus 19; assay type: functional; settings: Aspergillus flavus; read-out: MIC; in short: as §2
[6] = tested on: Candida albicans; assay: Evaluation of In vitro antifungal activity against Candida albicans 406 by broth macro dilution method; assay type: functional; in short: as §1
[7] = tested on: Trichophyton rubrum; assay: In vitro evaluation of minimum inhibitory concentration against Trichophyton rubrum 90; assay type: functional; settings: Trichophyton rubrum; read-out: MIC; in short: as §2
[8] = tested on: Kluyveromyces marxianus; assay: Evaluation of In vitro antifungal activity against yeasts by broth macro dilution method; assay type: functional; in short: as §1
[9] = tested on: Pichia kudriavzevii; assay: In vitro evaluation of minimum inhibitory concentration against Candida krusei 70; assay type: functional; settings: Pichia kudriavzevii; read-out: MIC; in short: as §2
[10] = tested on: Candida albicans; assay: Evaluation of In vitro antifungal activity against Candida albicans 31 by broth macro dilution method; assay type: functional; in short: as §1
[11] = tested on: Meyerozyma guilliermondii; assay: In vitro evaluation of minimum inhibitory concentration against Candida guilliermondii 26; assay type: functional; settings: Meyerozyma guilliermondii; read-out: MIC; in short: as §2
[12] = tested on: Mus sp.; assay: In vivo evaluation of % survival rate after peroral administration on 5th day at dose 0.5 mg/kg; assay type: functional; settings: route oral
[13] = tested on: Candida albicans; assay: Evaluation of […] antifungal activity against Candida albicans 60 by broth macro dilution method; assay type: functional; in short: as §1
[14] = tested on: Candida albicans; assay: Evaluation of In vitro antifungal activity against Candida albicans 76 by broth macro dilution method; assay type: functional; in short: as §1
[15] = tested on: Mus sp.; assay: In vivo evaluation of % survival rate after peroral administration on 5th day at dose 1 mg/kg; assay type: functional; settings: Mus sp., po
[16] = tested on: Pichia kudriavzevii; assay: Evaluation of In vitro antifungal activity against Candida krusei 70 by broth macro dilution method; assay type: functional; in short: as §1
[17] = tested on: Mus sp.; assay: In vivo evaluation of % survival rate after peroral administration on 9th day at dose 1 mg/kg; assay type: functional; settings: route oral, 1 mg/kg
[18] = tested on: Candida albicans; assay: In vitro evaluation of minimum inhibitory concentration against Candida albicans 76; assay type: functional; in short: as §2
[19] = tested on: Pichia kudriavzevii; assay: Evaluation of In vitro antifungal activity against Candida krusei C64 by broth macro dilution method; assay type: functional; in short: as §1
[20] = tested on: Cryptococcus neoformans; assay: Evaluation of In vitro antifungal activity against Cryptococcus neoformans 74 by broth macro dilution method; assay type: functional; in short: as §1
[21] = tested on: Trichophyton benhamiae; assay: In vitro evaluation of minimum inhibitory concentration against Trichophyton mentagrophytes 23; assay type: functional, Arthroderma benhamiae; settings: Trichophyton benhamiae; read-out: MIC; in short: as §2
[22] = tested on: Candida albicans; assay: Evaluation of In vitro antifungal activity against Candida albicans C52 by broth macro dilution method; assay type: functional; in short: as §1
[23] = tested on: Candida parapsilosis; assay: Evaluation of In vitro antifungal activity against Candida parapsilosis 2.07 by broth macro dilution method; assay type: functional; settings: Lodderomyces parapsilosis; in short: as §1
[24] = tested on: Candida albicans; assay: Evaluation of In vitro antifungal activity against Candida albicans ATCC 10231 by broth macro dilution method; assay type: functional; in short: as §1
[25] = tested on: Candida parapsilosis; assay: In vitro evaluation of minimum inhibitory concentration against Candida parapsilosis 61; assay type: functional; settings: Lodderomyces parapsilosis; read-out: MIC; in short: as §2
[26] = tested on: Candida albicans; assay: Evaluation of In vitro antifungal activity against Candida albicans C56 by broth macro dilution method; assay type: functional; in short: as §1
[27] = tested on: Candida parapsilosis; assay: Evaluation of In vitro antifungal activity against Candida parapsilosis ATCC 22019 by broth macro dilution method; assay type: functional; settings: Lodderomyces parapsilosis; in short: as §1
[28] = tested on: Candida tropicalis; assay: Evaluation of In vitro antifungal activity against Candida tropicalis 50 by broth macro dilution method; assay type: functional; in short: as §1
[29] = tested on: Candida albicans; assay: Evaluation of In vitro antifungal activity against Candida albicans 60 by broth macro dilution method
[30] = tested on: Nannizzia gypsea; assay: In vitro evaluation of minimum inhibitory concentration against Microsporum gypseum 22; assay type: functional; settings: Nannizzia gypsea; read-out: MIC; in short: as §2
[31] = tested on: Mus sp.; assay: In vivo evaluation of % survival rate after peroral administration on 3rd day at dose 0.5 mg/kg; assay type: functional; settings: route oral
[32] = tested on: Nakaseomyces glabratus; assay: Evaluation of In vitro antifungal activity against Torulopsis glabrata 78 by broth macro dilution method; assay type: functional; in short: as §1
[33] = tested on: Mus sp.; assay: In vivo evaluation of % survival rate after peroral administration on 3rd day at dose 1 mg/kg; assay type: functional; settings: Mus sp., po
[34] = tested on: Aspergillus niger; assay: In vitro evaluation of minimum inhibitory concentration against Aspergillus niger 18; assay type: functional; settings: Aspergillus niger; read-out: MIC; in short: as §2
[35] = tested on: Candida parapsilosis; assay: Evaluation of In vitro antifungal activity against Candida parapsilosis C74 by broth macro dilution method; assay type: functional; settings: Lodderomyces parapsilosis; in short: as §1
[36] = tested on: Candida parapsilosis; assay: Evaluation of In vitro antifungal activity against Candida parapsilosis C292 by broth macro dilution method; assay type: functional; settings: Lodderomyces parapsilosis; in short: as §1
[37] = tested on: Meyerozyma guilliermondii; assay: Evaluation of In vitro antifungal activity against Candida guilliermondii 26 by broth macro dilution method; assay type: functional; in short: as §1
[38] = tested on: Mus musculus; assay: In vivo evaluation of % survival rate after peroral administration on 7th day at dose 0.5 mg/kg; assay type: functional; settings: Mus musculus, po
[39] = tested on: Aspergillus fumigatus; assay: In vitro evaluation of minimum inhibitory concentration against Aspergillus fumigatus 33; assay type: functional; settings: Aspergillus fumigatus; read-out: MIC; in short: as §2
[40] = tested on: Candida albicans; assay: Evaluation of In vitro antifungal activity against Candida albicans 2.01 by broth macro dilution method; assay type: functional; in short: as §1
[41] = tested on: Candida parapsilosis; assay: Evaluation of In vitro antifungal activity against Candida parapsilosis ATCC 141095 by broth macro dilution method; assay type: functional; settings: Lodderomyces parapsilosis; in short: as §1
[42] = tested on: Mus sp.; assay: In vivo evaluation of % survival rate after peroral administration on 9th day at dose 0.5 mg/kg; assay type: functional; settings: Mus sp., po
[43] = tested on: Cryptococcus neoformans; assay: Evaluation of In vitro antifungal activity against Cryptococcus neoformans 87 by broth macro dilution method; assay type: functional; in short: as §1

**Q.** What does the source list for `C[C@H]1N(C(=O)c2ccc(C(F)(F)F)cc2)C[C@H](O)O[C@@]1(Cn1cncn1)c1ccc(F)cc1F` (stereo in doubt; (-)-39a)?
**A.** Survival [1]: 100%; MFC [2]: 64 µg/mL (≈ 133 µM); MFC [3]: > 64 µg/mL; MIC [3]: 64 µg/mL (≈ 133 µM); MIC [4]: 40 µg/mL (≈ 82.9 µM); MIC [5]: > 80 µg/mL; MFC [6]: > 64 µg/mL; MIC [6]: 1 µg/mL (≈ 2.07 µM); MIC [7]: 40 µg/mL (≈ 82.9 µM); MIC [8]: 0.5 µg/mL (≈ 1.04 µM); MIC [9]: > 80 µg/mL; MFC [10]: > 64 µg/mL; MIC [10]: 0.5 µg/mL (≈ 1.04 µM); MIC [11]: 80 µg/mL (≈ 166 µM); survival at 0.5 mg/kg [12]: 100%; MIC [13]: 1 µg/mL (≈ 2.07 µM); MFC [14]: > 64 µg/mL; MIC [14]: 1 µg/mL (≈ 2.07 µM); survival at 1 mg/kg [15]: 100%; MFC [16]: > 64 µg/mL; MIC [16]: > 64 µg/mL; Survival [17]: 100%; MIC [18]: 10 µg/mL (≈ 20.7 µM); MFC [19]: > 64 µg/mL; MIC [19]: > 64 µg/mL; MFC [20]: 2 µg/mL (≈ 4.15 µM); MIC [20]: 0.25 µg/mL (≈ 0.518 µM); MIC [21]: > 80 µg/mL; MFC [22]: > 64 µg/mL; MIC [22]: 0.5 µg/mL (≈ 1.04 µM); MFC [23]: > 64 µg/mL; MIC [23]: 4 µg/mL (≈ 8.29 µM); MFC [24]: > 64 µg/mL; MIC [24]: 0.5 µg/mL (≈ 1.04 µM); MIC [25]: 40 µg/mL (≈ 82.9 µM); MFC [26]: > 64 µg/mL; MIC [26]: 1 µg/mL (≈ 2.07 µM); MFC [27]: 32 µg/mL (≈ 66.3 µM); MIC [27]: 16 µg/mL (≈ 33.2 µM); MFC [28]: > 64 µg/mL; MIC [28]: > 64 µg/mL; MFC [29]: > 64 µg/mL; MIC [30]: 80 µg/mL (≈ 166 µM); survival at 0.5 mg/kg [31]: 100%; MFC [32]: > 64 µg/mL; MIC [32]: > 64 µg/mL; survival at 1 mg/kg [33]: 100%; MIC [34]: > 80 µg/mL; MFC [35]: 32 µg/mL (≈ 66.3 µM); MIC [35]: 2 µg/mL (≈ 4.15 µM); MFC [36]: > 64 µg/mL; MIC [36]: 8 µg/mL (≈ 16.6 µM); MFC [37]: > 64 µg/mL; MIC [37]: 32 µg/mL (≈ 66.3 µM); survival at 0.5 mg/kg [38]: 80%; MIC [39]: 80 µg/mL (≈ 166 µM); MFC [40]: > 64 µg/mL; MIC [40]: 2 µg/mL (≈ 4.15 µM); MFC [41]: > 64 µg/mL; MIC [41]: > 64 µg/mL; survival at 0.5 mg/kg [42]: 40%; MFC [43]: > 64 µg/mL; MIC [43]: 4 µg/mL (≈ 8.29 µM)
